Results on 32 molecules are retold here after ChEMBL document CHEMBL3856271, “Bis-Michael Acceptors as Novel Probes to Study the Keap1/Nrf2/ARE Pathway” (J Med Chem, 2016).

Format in all cases: cell-based
Data set [1] addresses T1, Keap1/Nrf2 (Homo sapiens) (UniProt Q16236+Q14145). The data set can be described thus: Inhibition of Keap1-Nrf2 interaction in HEK293T cells assessed as induction of ARE-luciferase gene expression at 100 uM after 24 hrs relative to control. The settings on record: HEK-293T. The method, boiled down:
(§1)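 HEK 293T cells (1 × 105) plated the day before transfection, transiently transfected with 0.1 μg ARE-luc (Nrf2 response element) plasmid by FuGENE6; next day treated with compounds (range 0–100 μM) or sulforaphane 10 μM as positive control for 24 h. Lysates read for luciferase activity; expressed as fold-induction. Cells grown in complete DMEM with 10% FBS, 37 °C, 5% CO2.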

Data set [2] has as its target T1, Keap1/Nrf2 (Homo sapiens). The data set is described as follows: Inhibition of Keap1-Nrf2 interaction in HEK293T cells assessed as induction of ARE-luciferase gene expression at 20 uM after 24 hrs relative to control. The settings on record: HEK-293T. An outline of the steps: as §1
For data set [3], the target named is T1, Keap1/Nrf2 (Homo sapiens). The data set is described as follows: Inhibition of Keap1-Nrf2 interaction in HEK293T cells assessed as induction of ARE-luciferase gene expression at 1 uM after 24 hrs relative to control. The settings on record: HEK-293T. An outline of the steps:
as §1

Data set [4] in a line: Toxicity in HEK293T cells assessed as mortality at 100 uM after 24 hrs LDH assay relative to control. The settings on record: human, hek-293t. The method, boiled down:
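HEK 293T cells cultured in complete DMEM (10% FBS, antibiotics, sodium pyruvate, nonessential amino acids, 2 mM L-glutamine) at 37 °C, 5% CO2. Treated with increasing concentrations of Keap1 ligands for 24 h. Supernatants collected, cells lysed in 1% Triton, and LDH activity measured with buffer containing L(+)-lactic acid and NAD. Mortality reported when over 5%.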

T1 sequence (Q14145 whole entry, looked up): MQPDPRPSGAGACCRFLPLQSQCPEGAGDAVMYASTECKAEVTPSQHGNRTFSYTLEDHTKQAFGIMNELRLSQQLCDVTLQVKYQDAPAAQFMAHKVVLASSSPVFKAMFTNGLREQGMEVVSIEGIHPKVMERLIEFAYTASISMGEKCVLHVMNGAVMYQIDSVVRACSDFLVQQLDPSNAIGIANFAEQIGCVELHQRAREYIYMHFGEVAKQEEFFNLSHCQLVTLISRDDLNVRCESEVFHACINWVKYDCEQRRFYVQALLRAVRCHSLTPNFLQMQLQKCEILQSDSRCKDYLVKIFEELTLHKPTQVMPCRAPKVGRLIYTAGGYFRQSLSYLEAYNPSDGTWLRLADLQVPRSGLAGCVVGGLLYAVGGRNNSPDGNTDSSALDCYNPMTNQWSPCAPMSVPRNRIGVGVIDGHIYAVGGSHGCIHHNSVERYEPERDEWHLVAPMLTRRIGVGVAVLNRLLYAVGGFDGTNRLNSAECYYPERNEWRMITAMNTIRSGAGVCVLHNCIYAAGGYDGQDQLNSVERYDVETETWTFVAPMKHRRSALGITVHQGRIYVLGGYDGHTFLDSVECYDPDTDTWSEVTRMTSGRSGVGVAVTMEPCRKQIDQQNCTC
T1 sequence (Q16236 whole entry, looked up): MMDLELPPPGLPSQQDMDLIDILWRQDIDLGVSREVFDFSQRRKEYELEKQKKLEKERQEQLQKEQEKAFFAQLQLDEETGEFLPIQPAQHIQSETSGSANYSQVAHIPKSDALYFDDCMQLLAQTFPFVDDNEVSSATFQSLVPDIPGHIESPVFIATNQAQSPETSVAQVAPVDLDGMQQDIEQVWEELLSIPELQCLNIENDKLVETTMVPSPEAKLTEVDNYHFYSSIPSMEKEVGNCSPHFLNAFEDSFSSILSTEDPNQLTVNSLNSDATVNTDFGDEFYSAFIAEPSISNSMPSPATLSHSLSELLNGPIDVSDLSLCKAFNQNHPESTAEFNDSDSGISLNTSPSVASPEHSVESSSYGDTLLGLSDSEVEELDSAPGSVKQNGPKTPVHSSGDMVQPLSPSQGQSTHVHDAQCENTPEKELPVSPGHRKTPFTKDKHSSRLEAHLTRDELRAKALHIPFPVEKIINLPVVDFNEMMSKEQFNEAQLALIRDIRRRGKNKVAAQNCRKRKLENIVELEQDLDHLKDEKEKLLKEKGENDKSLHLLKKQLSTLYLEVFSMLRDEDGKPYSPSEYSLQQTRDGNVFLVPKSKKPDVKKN

A word on the mortality: it is the percentage killed. For `COC(=O)C1=CC2(CC(CC3CC4(C=C(C(=O)OC)C3=O)OCCO4)C1=O)OCCO2` (stereo not drawn), the fold change (FC) was 15.9 in data set [1], 2.76 in data set [2] and 0.94 in data set [3]. The mortality in data set [4] came out at 12%.
For the molecule `COC(=O)C1=CC(C)(C)CC(C/C=C/CC2CC(C)(C)C=C(C(=O)OC)C2=O)C1=O` (stereo not drawn), in data set [3], the fold change (FC) turned out to be 15.2.
Still for that read-out and setting: the result for `COC(=O)C1=CC(C)(C)CC(CCCCC2CC(C)(C)C=C(C(=O)OC)C2=O)C1=O` (stereo not drawn) reads 8.23.
As for `COC(=O)C1=CC(C)(C)CC(CC(=O)OC(C)(C)C)C1=O` (stereo not drawn), the figures for the fold change (FC) in data set [1], in data set [2] and in data set [3] were 1.75, 2 and 0.65, respectively.
Turning to `COC(=O)C1=CC(C)(C)CC(CC2CC(C)(C)C=C(C(=O)OC)C2=O)C1=O` (stereo not drawn), the results for the fold change (FC) in data set [1], in data set [2] and in data set [3] were 101, 3.6 and 4.49, respectively. Also, the mortality in data set [4] stood at 24%.
For `CC1(C)C=C(COC(=O)C2=CC(C)(C)CCC2=O)C(=O)CC1`, the fold change (FC) in data set [1] was found to be 121; in data set [2], 3.78; in data set [3], 2.02. In addition, in data set [4], the mortality is reported as 15%.
On to `COC(=O)C1=CC(C)(C)C=CC1=O`, for which the fold change (FC) was determined as 10.3 in data set [1], 3.39 in data set [2] and 1.35 in data set [3].
For the molecule `COC(=O)C1=CC(C)(C)CC(CC#CCC2CC(C)(C)C=C(C(=O)OC)C2=O)C1=O` (stereo not drawn), the fold change (FC) in data set [3] worked out at 52.5.
For the molecule `CC1(C)C=C(Cl)C(=O)CC1`, the fold change (FC) is 43.4 in data set [1], 4.42 in data set [2] and 1.33 in data set [3].
Taken in the same sequence, the figures for `COC(=O)C1=CC(C)(C)CC(CC#N)C1=O` (stereo not drawn) were 17.1, 2.22 and 1.03.
In the case of `COC(=O)C1=CC(C)(C)CC(CCCC2CC(C)(C)C=C(C(=O)OC)C2=O)C1=O` (stereo not drawn), the fold change (FC) in data set [2] worked out at 248; in data set [3] it was 4.71.
`CC1(C)C=C(I)C(=O)CC1`: the fold change (FC) came out at 17.4 in data set [1], 1.16 in data set [2] and 1.22 in data set [3].
For the molecule `CC1(C)C=C(C(=O)OC(C)(C)C)C(=O)CC1`, the fold change (FC) in data set [1] is 106; in data set [2], 3.89; in data set [3], 1.05. Also, the mortality in data set [4] stood at 16%.
For the molecule `COC(=O)C1=CC(C)(C)CC(C)C1=O` (stereo not drawn), the results for the fold change (FC) in data set [1], in data set [2] and in data set [3] were 4.6, 2.75 and 1.17, respectively. Moreover, the Activity entry in data set [4] was “Non-Toxic”.
For the molecule `COC(=O)C1CC(C)(C)C=CC1=O` (stereo not drawn), the fold change (FC) in data set [1] was determined as 41.9; in data set [2] it was 3.2; in data set [3], 1.05.
With `C=CCOC(=O)C1=CC(C)(C)CCC1=O`, the figures for the fold change (FC) in data set [1], in data set [2] and in data set [3] were 94.8, 4.36 and 1.39, respectively. Besides, the mortality in data set [4] stood at 17%.
In the case of `CCCCCCC1CC2(C=C(C(=O)OC)C1=O)OCCO2` (stereo not drawn), the fold change (FC) in data set [1] worked out at 20.2; in data set [2] it was 2.19; in data set [3] it was 1.4. Besides, the Activity entry in data set [4] is “Non-Toxic”.
For the molecule `CC1(C)C=C(CO)C(=O)CC1`, the fold change (FC) in data set [1] was found to be 1.46; in data set [2], 0.77; in data set [3] it was 0.72.
Regarding `COC(=O)CCC1CC(C)(C)C=C(C(=O)OC)C1=O` (stereo not drawn), the fold change (FC) is 5.96 in data set [1], 1.24 in data set [2] and 0.68 in data set [3].
As for `COC(=O)C1=CC(C)(C)CC(Cc2ccccc2)C1=O` (stereo not drawn), the fold change (FC) in data set [1] was found to be 48.5; in data set [2], 0.92; in data set [3], 0.95. Moreover, the Activity entry in data set [4] is on record as “Non-Toxic”.
With `COC(=O)C1=CC(C)(C)CC(CC(C)=O)C1=O` (stereo not drawn), the fold change (FC) is 8.71 in data set [1], 2.2 in data set [2] and 0.49 in data set [3].
For the molecule `COC(=O)C1=CC2(CC(C)C1=O)OCCO2` (stereo not drawn), the fold change (FC) in data set [2] was determined as 2.49; in data set [3], 0.98. For the same molecule, the Activity entry in data set [4] was “Non-Toxic”.
For `COC(=O)C1=CC(C)(C)CCC1=O`, the fold change (FC) in data set [1] came to 50.6; in data set [2], 6.46; in data set [3], 1.36. In data set [4], the Activity entry is recorded as “Non-Toxic”.
Consider `CC1(C)C=C(C(=O)O)C(=O)CC1`, for which the values for the fold change (FC) in data set [1], in data set [2] and in data set [3] were 29.6, 3.11 and 2, respectively.
On to `C=CCC1CC(C)(C)C=C(C(=O)OC)C1=O` (stereo not drawn), for which the fold change (FC) was 25.3 in data set [1], 2.05 in data set [2] and 1.34 in data set [3]. Moreover, in data set [4], the Activity result is recorded as “Non-Toxic”.
For the molecule `COC(=O)C1(C)CC(C)(C)C=CC1=O` (stereo not drawn), the results for the fold change (FC) in data set [1], in data set [2] and in data set [3] were 4.56, 2.43 and 1.47, respectively.
With `CCCCCCC1CC(C)(C)C=C(C(=O)OC)C1=O` (stereo not drawn), the values for the fold change (FC) in data set [1], in data set [2] and in data set [3] were 64.7, 2 and 1.15, respectively. In addition, the Activity result in data set [4] is recorded as “Non-Toxic”.
Consider `CC1(C)C=C(COC(=O)C2CC(C)(C)CCC2=O)C(=O)CC1` (stereo not drawn), for which the values for the fold change (FC) in data set [1], in data set [2] and in data set [3] were 4.02, 3.79 and 2.98, respectively.
For `C#CCC1CC(C)(C)C=C(C(=O)OC)C1=O` (stereo not drawn), the fold change (FC) in data set [1] was determined as 34.2; in data set [2], 1.48; in data set [3], 1.14. Moreover, in data set [4], the mortality was determined as 7%.
Taken in the same sequence, the figures for `COC(=O)C1=CC(C)(C)CC(CC(F)(F)F)C1=O` (stereo not drawn) were 17.9, 1.54, 0.54 and 11%.
As to `COC(=O)C1=CC2(CC(CCCC3CC4(C=C(C(=O)OC)C3=O)OCCO4)C1=O)OCCO2` (stereo not drawn), the values for the fold change (FC) in data set [1], in data set [2] and in data set [3] were 30.9, 1.05 and 1, respectively. Moreover, the mortality in data set [4] came to 9%.
With `COC(=O)C1=CC(C)(C)CCC1O` (stereo not drawn), the results for the fold change (FC) in data set [1], in data set [2] and in data set [3] were 1.29, 1.85 and 1, respectively.
